# Laboratory results taken from ChEMBL document CHEMBL4689842, “EUbOPEN Chemogenomics Library wave 1” (2021).
# Tested on: HEK-293T
# Assay: Multiplex assay against HEK293T;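 as to Population Tubulin-Different-Phenotype (%): share of the cells with healthy nuclei that show this phenotype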
# Type: toxicity, cell-based
# Conditions: human
# Method in brief: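 With compound added, live cells were imaged on a CQ1 microscope at 37°C and 5% CO2; staining with Hoechst33342, BioTracker Green Microtubule Cytoskeleton Dye, MitoTracker Red and Annexin V Alexa Fluor 680 had been done at seeding. The CellPathfinder machine-learning gating scheme split cells into Hoechst high-intensity objects or normal cells, normal cells into healthy, pyknosed or fragmented nuclei, and pyknosed cells into mitotic or apoptotic. The tubulin, mitochondrial-mass and membrane-permeability phenotypes are per cents of healthy-nucleus cells.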
# [1] = 12 h, 1 µM, compound concentration 1 uM, replicate 1
# [2] = 12 h, 1 µM, compound concentration 1 uM, replicate 2
# [3] = 12 h, 10 µM, compound concentration 10 uM, replicate 1
# [4] = 12 h, 10 µM, compound concentration 10 uM, replicate 2
# [5] = 24 h, 1 µM, compound concentration 1 uM, replicate 1
# [6] = 24 h, 1 µM, compound concentration 1 uM, replicate 2
# [7] = 24 h, 10 µM, compound concentration 10 uM, replicate 1
# [8] = 24 h, 10 µM, compound concentration 10 uM, replicate 2
# [9] = 48 h, 1 µM, compound concentration 1 uM, replicate 1
# [10] = 48 h, 1 µM, compound concentration 1 uM, replicate 2
# [11] = 48 h, 10 µM, compound concentration 10 uM, replicate 1
# [12] = 48 h, 10 µM, compound concentration 10 uM, replicate 2
smiles,measurement,setting,value
CC[C@H](C)C(=O)O[C@H]1C[C@@H](C)C=C2C=C[C@H](C)[C@H](CC[C@@H]3C[C@@H](O)CC(=O)O3)[C@H]21 [LOVASTATIN],Population Apoptotic (%),[1],48%
same,Population Fragmented Nuclei (%),[1],22%
same,Population Healthy Nuclei (%),[1],16%
same,Population Hoechst High Intensity Objects (%),[1],14%
same,Population Mitochondria Different-Phenotype (%),[1],68%
same,Population Mitotic Cells (%),[1],51%
same,Population Normal (%),[1],85%
same,Population Pyknosed Nuclei (%),[1],60%
same,Population Tubulin-Different-Phenotype (%),[1],28%
same,Total Cell Count,[1],174
same,Population Apoptotic (%),[2],7%
same,Population Fragmented Nuclei (%),[2],4%
same,Population Healthy Nuclei (%),[2],44%
same,Population Hoechst High Intensity Objects (%),[2],4%
same,Population Membrane Permeable-Phenotype (%),[2],4%
same,Population Mitochondria Different-Phenotype (%),[2],11%
same,Population Mitotic Cells (%),[2],92%
same,Population Normal (%),[2],95%
same,Population Pyknosed Nuclei (%),[2],50%
same,Population Tubulin-Different-Phenotype (%),[2],9%
same,Total Cell Count,[2],227
same,Population Apoptotic (%),[3],47%
same,Population Fragmented Nuclei (%),[3],8%
same,Population Healthy Nuclei (%),[3],33%
same,Population Hoechst High Intensity Objects (%),[3],14%
same,Population Membrane Permeable-Phenotype (%),[3],1%
same,Population Mitochondria Different-Phenotype (%),[3],89%
same,Population Mitotic Cells (%),[3],52%
same,Population Normal (%),[3],85%
same,Population Pyknosed Nuclei (%),[3],57%
same,Population Tubulin-Different-Phenotype (%),[3],39%
same,Total Cell Count,[3],341
same,Population Apoptotic (%),[4],10%
same,Population Fragmented Nuclei (%),[4],5%
same,Population Healthy Nuclei (%),[4],45%
same,Population Hoechst High Intensity Objects (%),[4],3%
same,Population Membrane Permeable-Phenotype (%),[4],4%
same,Population Mitochondria Different-Phenotype (%),[4],21%
same,Population Mitotic Cells (%),[4],89%
same,Population Normal (%),[4],96%
same,Population Pyknosed Nuclei (%),[4],49%
same,Population Tubulin-Different-Phenotype (%),[4],16%
same,Total Cell Count,[4],266
same,Population Apoptotic (%),[5],50%
same,Population Fragmented Nuclei (%),[5],30%
same,Population Healthy Nuclei (%),[5],16%
same,Population Hoechst High Intensity Objects (%),[5],19%
same,Population Membrane Permeable-Phenotype (%),[5],4%
same,Population Mitochondria Different-Phenotype (%),[5],52%
same,Population Mitotic Cells (%),[5],50%
same,Population Normal (%),[5],80%
same,Population Pyknosed Nuclei (%),[5],52%
same,Population Tubulin-Different-Phenotype (%),[5],32%
same,Total Cell Count,[5],192
same,Population Apoptotic (%),[6],8%
same,Population Fragmented Nuclei (%),[6],3%
same,Population Healthy Nuclei (%),[6],65%
same,Population Hoechst High Intensity Objects (%),[6],3%
same,Population Membrane Permeable-Phenotype (%),[6],6%
same,Population Mitochondria Different-Phenotype (%),[6],13%
same,Population Mitotic Cells (%),[6],91%
same,Population Normal (%),[6],96%
same,Population Pyknosed Nuclei (%),[6],30%
same,Population Tubulin-Different-Phenotype (%),[6],20%
same,Total Cell Count,[6],287
same,Population Apoptotic (%),[7],38%
same,Population Fragmented Nuclei (%),[7],12%
same,Population Healthy Nuclei (%),[7],37%
same,Population Hoechst High Intensity Objects (%),[7],17%
same,Population Membrane Permeable-Phenotype (%),[7],1%
same,Population Mitochondria Different-Phenotype (%),[7],73%
same,Population Mitotic Cells (%),[7],61%
same,Population Normal (%),[7],82%
same,Population Pyknosed Nuclei (%),[7],50%
same,Population Tubulin-Different-Phenotype (%),[7],37%
same,Total Cell Count,[7],349
same,Population Apoptotic (%),[8],14%
same,Population Fragmented Nuclei (%),[8],4%
same,Population Healthy Nuclei (%),[8],57%
same,Population Hoechst High Intensity Objects (%),[8],4%
same,Population Membrane Permeable-Phenotype (%),[8],6%
same,Population Mitochondria Different-Phenotype (%),[8],17%
same,Population Mitotic Cells (%),[8],85%
same,Population Normal (%),[8],95%
same,Population Pyknosed Nuclei (%),[8],37%
same,Population Tubulin-Different-Phenotype (%),[8],20%
same,Total Cell Count,[8],320
same,Population Apoptotic (%),[9],49%
same,Population Fragmented Nuclei (%),[9],29%
same,Population Healthy Nuclei (%),[9],28%
same,Population Hoechst High Intensity Objects (%),[9],15%
same,Population Membrane Permeable-Phenotype (%),[9],2%
same,Population Mitochondria Different-Phenotype (%),[9],42%
same,Population Mitotic Cells (%),[9],50%
same,Population Normal (%),[9],84%
same,Population Pyknosed Nuclei (%),[9],41%
same,Population Tubulin-Different-Phenotype (%),[9],40%
same,Total Cell Count,[9],205
same,Population Apoptotic (%),[10],3%
same,Population Fragmented Nuclei (%),[10],6%
same,Population Healthy Nuclei (%),[10],81%
same,Population Hoechst High Intensity Objects (%),[10],3%
same,Population Membrane Permeable-Phenotype (%),[10],7%
same,Population Mitochondria Different-Phenotype (%),[10],4%
same,Population Mitotic Cells (%),[10],96%
same,Population Normal (%),[10],96%
same,Population Pyknosed Nuclei (%),[10],11%
same,Population Tubulin-Different-Phenotype (%),[10],20%
same,Total Cell Count,[10],588
same,Population Apoptotic (%),[11],42%
same,Population Fragmented Nuclei (%),[11],17%
same,Population Healthy Nuclei (%),[11],37%
same,Population Hoechst High Intensity Objects (%),[11],19%
same,Population Membrane Permeable-Phenotype (%),[11],2%
same,Population Mitochondria Different-Phenotype (%),[11],46%
same,Population Mitotic Cells (%),[11],57%
same,Population Normal (%),[11],80%
same,Population Pyknosed Nuclei (%),[11],45%
same,Population Tubulin-Different-Phenotype (%),[11],39%
same,Total Cell Count,[11],384
same,Population Apoptotic (%),[12],8%
same,Population Fragmented Nuclei (%),[12],5%
same,Population Healthy Nuclei (%),[12],72%
same,Population Hoechst High Intensity Objects (%),[12],4%
same,Population Membrane Permeable-Phenotype (%),[12],6%
same,Population Mitochondria Different-Phenotype (%),[12],5%
same,Population Mitotic Cells (%),[12],91%
same,Population Normal (%),[12],95%
same,Population Pyknosed Nuclei (%),[12],21%
same,Population Tubulin-Different-Phenotype (%),[12],24%
same,Total Cell Count,[12],484
Cc1nc(-c2cn3c(n2)-c2ccc(-c4cnn(C(C)(C)C(N)=O)c4)cc2OCC3)n(C(C)C)n1 [TASELISIB],Population Apoptotic (%),[1],21%
same,Population Fragmented Nuclei (%),[1],14%
same,Population Healthy Nuclei (%),[1],44%
same,Population Hoechst High Intensity Objects (%),[1],22%
same,Population Membrane Permeable-Phenotype (%),[1],4%
same,Population Mitochondria Different-Phenotype (%),[1],12%
same,Population Mitotic Cells (%),[1],78%
same,Population Normal (%),[1],77%
same,Population Pyknosed Nuclei (%),[1],41%
same,Population Tubulin-Different-Phenotype (%),[1],9%
same,Total Cell Count,[1],548
same,Population Apoptotic (%),[2],17%
same,Population Fragmented Nuclei (%),[2],2%
same,Population Healthy Nuclei (%),[2],80%
same,Population Hoechst High Intensity Objects (%),[2],7%
same,Population Membrane Permeable-Phenotype (%),[2],0%
same,Population Mitochondria Different-Phenotype (%),[2],28%
same,Population Mitotic Cells (%),[2],82%
same,Population Normal (%),[2],92%
same,Population Pyknosed Nuclei (%),[2],16%
same,Population Tubulin-Different-Phenotype (%),[2],13%
same,Total Cell Count,[2],803
same,Population Apoptotic (%),[3],17%
same,Population Fragmented Nuclei (%),[3],17%
same,Population Healthy Nuclei (%),[3],49%
same,Population Hoechst High Intensity Objects (%),[3],12%
same,Population Membrane Permeable-Phenotype (%),[3],3%
same,Population Mitochondria Different-Phenotype (%),[3],8%
same,Population Mitotic Cells (%),[3],82%
same,Population Normal (%),[3],87%
same,Population Pyknosed Nuclei (%),[3],32%
same,Population Tubulin-Different-Phenotype (%),[3],6%
same,Total Cell Count,[3],507
same,Population Apoptotic (%),[4],11%
same,Population Fragmented Nuclei (%),[4],8%
same,Population Healthy Nuclei (%),[4],86%
same,Population Hoechst High Intensity Objects (%),[4],3%
same,Population Membrane Permeable-Phenotype (%),[4],1%
same,Population Mitochondria Different-Phenotype (%),[4],11%
same,Population Mitotic Cells (%),[4],88%
same,Population Normal (%),[4],96%
same,Population Pyknosed Nuclei (%),[4],4%
same,Population Tubulin-Different-Phenotype (%),[4],10%
same,Total Cell Count,[4],1692
same,Population Apoptotic (%),[5],24%
same,Population Fragmented Nuclei (%),[5],16%
same,Population Healthy Nuclei (%),[5],53%
same,Population Hoechst High Intensity Objects (%),[5],17%
same,Population Membrane Permeable-Phenotype (%),[5],3%
same,Population Mitochondria Different-Phenotype (%),[5],15%
same,Population Mitotic Cells (%),[5],75%
same,Population Normal (%),[5],82%
same,Population Pyknosed Nuclei (%),[5],30%
same,Population Tubulin-Different-Phenotype (%),[5],18%
same,Total Cell Count,[5],507
same,Population Apoptotic (%),[6],20%
same,Population Fragmented Nuclei (%),[6],4%
same,Population Healthy Nuclei (%),[6],84%
same,Population Hoechst High Intensity Objects (%),[6],10%
same,Population Membrane Permeable-Phenotype (%),[6],1%
same,Population Mitochondria Different-Phenotype (%),[6],20%
same,Population Mitotic Cells (%),[6],79%
same,Population Normal (%),[6],89%
same,Population Pyknosed Nuclei (%),[6],11%
same,Population Tubulin-Different-Phenotype (%),[6],39%
same,Total Cell Count,[6],810
same,Population Apoptotic (%),[7],27%
same,Population Fragmented Nuclei (%),[7],13%
same,Population Healthy Nuclei (%),[7],66%
same,Population Hoechst High Intensity Objects (%),[7],8%
same,Population Membrane Permeable-Phenotype (%),[7],12%
same,Population Mitochondria Different-Phenotype (%),[7],5%
same,Population Mitotic Cells (%),[7],72%
same,Population Normal (%),[7],91%
same,Population Pyknosed Nuclei (%),[7],19%
same,Population Tubulin-Different-Phenotype (%),[7],11%
same,Total Cell Count,[7],535
same,Population Apoptotic (%),[8],3%
same,Population Fragmented Nuclei (%),[8],24%
same,Population Healthy Nuclei (%),[8],73%
same,Population Hoechst High Intensity Objects (%),[8],4%
same,Population Membrane Permeable-Phenotype (%),[8],7%
same,Population Mitochondria Different-Phenotype (%),[8],2%
same,Population Mitotic Cells (%),[8],96%
same,Population Normal (%),[8],95%
same,Population Pyknosed Nuclei (%),[8],1%
same,Population Tubulin-Different-Phenotype (%),[8],12%
same,Total Cell Count,[8],2851
